{"source": "paper PMC7984436", "about": "(Clinical Pharmacology in Drug Development, 2020)", "key": {"[1]": {"conditions": "cited from earlier work; for elimination half-life: background statement for the sampling period, no reference given"}, "[2]": {"type": "in vivo, human", "conditions": "for Tmax: median (minimum through maximum); for Cmax: n = 22, mean ± SD; for t1/2: mean ± SD"}, "[3]": {"test_system": "CYP3A", "conditions": "oral contraceptives that are substrates of CYP3A; cited from earlier work"}, "[4]": {"test_system": "CYP3A", "conditions": "cited from earlier work"}, "[5]": {"test_system": "CYP2B6", "assay": "In vivo effect of upadacitinib on CYP2B6", "parameters": "species or system human"}, "[6]": {"conditions": "cited from earlier work"}, "[7]": {"assay": "Safety monitoring in the phase 1 study", "type": "in vivo, human", "conditions": "healthy subjects", "summary_of_the_method": "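Healthy adults aged 18-55 took part in a single-centre, open-label, two-period, single-sequence study with 24-day on-site confinement. Period 1 gave a single oral 150 mg extended-release CYP2B6 probe substrate dose after at least a 10-hour fast. Period 2 repeated that dose on day 12 of 16 days of oral test compound. Throughout, safety checks covered adverse events, physical exams, vital signs, ECG, haematology, chemistry and urinalysis.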"}, "[8]": {"test_system": "JAK1", "conditions": "less potent against JAK2, JAK3, and tyrosine kinase; cited from earlier work"}, "[9]": {"test_system": "CYP1A2, CYP2C9, CYP2C19, or CYP2D6", "conditions": "chronic dosing of upadacitinib 30 mg once daily, healthy volunteers; cited from earlier work"}, "[10]": {"test_system": "CYP2B6 mRNA", "conditions": "in vitro, at concentrations higher than clinically relevant; cited from earlier work"}, "[11]": {"conditions": "cited from earlier work", "remark": "listed apart in the source"}, "[12]": {"test_system": "CYP enzymes (CYP1A2, CYP2B6, CYP2C8, CYP2C9, CYP2C19, CYP2D6, and CYP3A4)", "conditions": "at clinically relevant concentrations, cited from earlier work"}, "[13]": {"conditions": "Study period 2, day 12: upadacitinib 30 mg once daily + bupropion 150 mg"}, "[14]": {"conditions": "Period 1, day 1: bupropion 150-mg single dose"}, "[15]": {"conditions": "Period 2, day 12: upadacitinib 30 mg once daily + bupropion 150-mg single dose"}, "[16]": {"conditions": "Study period 1, day 1: bupropion 150 mg alone"}, "[17]": {"conditions": "with upadacitinib relative to bupropion alone"}, "[18]": {"conditions": "with upadacitinib 30 mg once daily"}, "[19]": {"conditions": "with multiple doses of rifampin (broad CYP inducer)"}, "[20]": {"conditions": "with the strong CYP3A inhibitor ketoconazole"}}, "note": "“Also recorded” adds a separate entry of the source. Like-named read-outs stand apart in the source and are kept apart here.", "data": [{"compound": "CC(NC(C)(C)C)C(=O)c1cccc(Cl)c1", "note": "(stereo not shown) [Bupropion, bupropion]", "values": [{"measurement": "elimination half-life", "setting": "[1]", "value": "approximately 20 hours"}, {"measurement": "Tmax", "setting": "[2]; [13]", "value": "5.0 (3.0‐8.0) h"}, {"measurement": "AUC(0-inf)", "setting": "[2]; human, plasma, oral, 150 mg", "value": 859, "unit": "ng·h/mL"}, {"measurement": "AUC(0-t)", "setting": "[2]; human, plasma, oral, 150 mg", "value": "869 ± 271", "unit": "ng·h/mL"}, {"measurement": "Cmax", "setting": "[2]; human, plasma, oral, 150 mg, Cmax, Study period 1, day 1: bupropion 150 mg alone, plasma", "value": "83.5 ± 26.2", "unit": "ng/mL"}]}, {"compound": "C[C@H]1NC(C)(C)CO[C@]1(O)c1cccc(Cl)c1", "note": "[Hydroxybupropion, hydroxybupropion]", "values": [{"measurement": "elimination half-life", "setting": "[1]", "value": "approximately 20 hours"}, {"measurement": "range of variability in hydroxybupropion exposures", "setting": "[1]; inter- and intrasubject variability", "value": "20% to 50%"}, {"measurement": "Hydroxybupropion-to-bupropion metabolic ratio, AUCinf, central value, reference", "setting": "[2]; [14]", "value": 16.9}, {"measurement": "Hydroxybupropion-to-bupropion metabolic ratio, AUCt, central value, reference", "setting": "[2]; [14]", "value": 16.5}, {"measurement": "Hydroxybupropion-to-bupropion metabolic ratio, Cmax, central value, reference", "setting": "[2]; [14]", "value": 3.83}, {"measurement": "Hydroxybupropion-to-bupropion metabolic ratio, AUCinf, central value, test", "setting": "[2]; [15]", "value": 13.2}, {"measurement": "Hydroxybupropion-to-bupropion metabolic ratio, AUCt, central value, test", "setting": "[2]; [15]", "value": 13.1}, {"measurement": "Hydroxybupropion-to-bupropion metabolic ratio, Cmax, central value, test", "setting": "[2]; [15]", "value": 3.45}, {"measurement": "t1/2", "setting": "[2]; [16]", "value": "25.1 ± 6.8", "unit": "h"}, {"measurement": "Tmax", "setting": "[2]; [16]", "value": "10.0 (5.0‐24.0) h"}, {"measurement": "Cmax", "setting": "[2]; Study period 1, day 1: bupropion 150 mg alone, plasma", "value": "336 ± 150", "unit": "ng/mL"}, {"measurement": "t1/2", "setting": "[2]; [13]", "value": "23.9 ± 5.6", "unit": "h"}, {"measurement": "Tmax", "setting": "[2]; [13]", "value": "10.0 (6.0‐24.0) h"}, {"measurement": "Cmax", "setting": "[2]; Study period 2, day 12: upadacitinib 30 mg once daily + bupropion 150 mg, plasma", "value": "264 ± 121", "unit": "ng/mL"}, {"measurement": "AUCt ratio of central values, point estimate", "setting": "[2]; with upadacitinib 30 mg once daily relative to bupropion alone", "value": 0.726}, {"measurement": "exposures (AUCinf) lower when administered with upadacitinib", "setting": "[2]; with upadacitinib 30 mg once daily versus bupropion alone", "value": 28, "unit": "%"}, {"measurement": "Hydroxybupropion-to-bupropion metabolic ratio, AUCinf, ratio of central values, point estimate", "setting": "[2]; [17]", "value": 0.780}, {"measurement": "Hydroxybupropion-to-bupropion metabolic ratio, AUCt, ratio of central values, point estimate", "setting": "[2]; [17]", "value": 0.790}, {"measurement": "Hydroxybupropion-to-bupropion metabolic ratio, Cmax, ratio of central values, point estimate", "setting": "[2]; [17]", "value": 0.902}]}, {"compound": "C#C[C@]1(O)CC[C@H]2[C@@H]3CCc4cc(O)ccc4[C@H]3CC[C@@]21C", "note": "[ethinylestradiol]", "values": [{"measurement": "impact of upadacitinib on exposure", "setting": "[3]", "value": "no impact"}]}, {"compound": "C#C[C@]1(O)CC[C@H]2[C@@H]3CCC4=CC(=O)CC[C@@H]4[C@H]3CC[C@@]21CC", "note": "[levonorgestrel]", "values": [{"measurement": "impact of upadacitinib on exposure", "setting": "[3]", "value": "no impact"}]}, {"compound": "Cc1ncc2n1-c1ccc(Cl)cc1C(c1ccccc1F)=NC2", "note": "[midazolam]", "values": [{"measurement": "decrease in exposures of midazolam", "setting": "[4]; chronic dosing of upadacitinib 30 mg once daily, healthy volunteers", "value": 26, "unit": "%"}, {"measurement": "decrease in midazolam AUC", "setting": "[4]; [18]", "value": 26, "unit": "%"}, {"measurement": "decrease in midazolam Cmax", "setting": "[4]; [18]", "value": 26, "unit": "%"}]}, {"compound": "CC[C@@H]1CN(C(=O)NCC(F)(F)F)C[C@@H]1c1cnc2cnc3[nH]ccc3n12", "note": "[upadacitinib]", "values": [{"measurement": "effect on bupropion exposures (Cmax or AUC)", "setting": "[5]; bupropion on day 12 of 16-day upadacitinib 30 mg once daily regimen", "value": "no relevant effect"}, {"measurement": "effect on pharmacokinetics of substrates metabolized by CYP2B6", "setting": "[5]; upadacitinib 30 mg once daily, multiple doses", "value": "no relevant effect; also recorded: lack of relevant effect"}, {"measurement": "decrease in upadacitinib AUC", "setting": "[6]; [19]", "value": "~60", "unit": "%"}, {"measurement": "decrease in upadacitinib Cmax", "setting": "[6]; [19]", "value": "approximately 50%"}, {"measurement": "increase in upadacitinib AUC", "setting": "[6]; [20]", "value": 75, "unit": "%"}, {"measurement": "increase in upadacitinib Cmax", "setting": "[6]; [20]", "value": 70, "unit": "%"}, {"measurement": "discontinuation because of adverse events", "setting": "[7]; n = 22", "value": "no subject discontinued because of AEs"}, {"measurement": "severity of the majority of treatment-emergent adverse events", "setting": "[7]; n = 22, upadacitinib 30 mg once daily and bupropion 150 mg", "value": "mild in severity"}, {"measurement": "JAK1 inhibition", "setting": "[8]", "value": "potently inhibits"}, {"measurement": "effects on CYP1A2, CYP2C9, CYP2C19, or CYP2D6 activity", "setting": "[9]", "value": "no relevant effects"}, {"measurement": "CYP2B6 mRNA expression", "setting": "[10]", "value": "increase in CYP2B6 mRNA expression"}, {"measurement": "dose eliminated unchanged in urine", "setting": "[11]", "value": "approximately 20%"}, {"measurement": "inhibition or induction of the activity of CYP enzymes", "setting": "[12]", "value": "did not inhibit or induce"}, {"measurement": "inhibitor or inducer of drug-metabolizing enzymes, including CYP2B6", "setting": "[12]; in vitro", "value": "not an inhibitor or inducer"}]}]}
